In the library only some 4.1% were active in any assay of this set; here they are far more common.
Cl transport mod = KCC2 cotransporter modulators, thallium flux, primary screen, cell-based, HEK293 KCC2, FluoZin-2 fluorescence, MLSMR; KCC2 cells, thallium flux FluoZin-2 fluorescence; actives 2.2% (n = 190,000); Solute carrier family 12 member 5 (Homo sapiens), Q9H2X9; B-score of Tl+ flux slope (higher = more flux/activation; lower = inhibition) at 10 µM; AID 1456, 2008;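 active = thallium flux slope and its plate-corrected score both differing from the plate sample mean at a set confidence after two filtering rounds, in either direction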;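 also: slope of fluorescence scaled to starting intensity during 10 to 20 s after thallium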
KCNK9 block = KCNK9 potassium channel inhibitors, primary screen, HEK293 cells, thallium flux. B-score at 10 µM. actives 1.2% (n = 310,000). AID 488922, 2010. FluxOR thallium flux fluorescence; active compounds read low;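 active = ratio B-score over 3 SD below the library mean, with starting fluorescence within 5 SD of its mean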;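 also: negative B-score means less thallium flux so channel inhibition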
hERG protect = hERG rescue from dofetilide block, primary screen, cell-based, CHO-hERG, FluxOR thallium flux, dofetilide IC70. dofetilide IC70 present. activation (rescue from dofetilide block), less the hit threshold, % at 10 µM. actives 0.51% (n = 310,000);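 active = activation above the mean of controls blocked by dofetilide plus 5 SD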;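 also: thallium influx through hERG after potassium depolarization seen as dye fluorescence rise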
KCNQ1 inh = inhibitors of human KCNQ1 channel, primary screen, cell-based, thallium flux, high-throughput; CHO-K1 KCNQ1, FluxOR thallium flux fluorescence; active compounds read high; Potassium voltage-gated channel subfamily KQT member 1 (Homo sapiens), P51787; B-score at 10 µM; actives 1.3% (n = 310,000);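 active = compounds whose thallium flux B-score, printed positive for inhibition, exceeds three library SD while starting fluorescence stays within three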;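 also: channel opened by potassium depolarization with thallium stimulus after 20 min compound exposure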
KCNK3 block = human KCNK3 channel inhibitors, primary screen, CHO cells, FluxOR thallium flux, B-score; AID 602410, 2012; FluxOR fluorescence; active compounds read low; Potassium channel subfamily K member 3 (Homo sapiens), O14649; B-score at 10 µM; actives 0.84% (n = 340,000);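 active = B-score under library mean minus 4 SD, starting fluorescence ratio at most library mean plus 5 SD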;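 also: more negative B-score means stronger inhibition of thallium flux through KCNK3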
KCNQ1 pot = potentiators or activators of KCNQ1 channel, primary screen, cell-based, thallium flux, high-throughput; actives 0.35% (n = 310,000); AID 2648, 2010; CHO-K1 KCNQ1, thallium flux FluxOR fluorescence; active compounds read high; B-score at 10 µM;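 active = fluorescence ratio B-score, a plate-corrected score, at least three library SD, with initial intensity B-score within 5 SD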
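Doses: Single concentration per compound, DMSO matched to controls | Test system: KCNQ1-transfected CHO-K1 cells | Timing: 90 min dye loading and 20 min compound exposure, both at room temperature | Measured by: Kinetic FluxOR thallium fluorescence, 10-s 1-Hz baseline, 110-s post-stimulus read | Medium: Assay buffer with matched DMSO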
KCC2 sec1 = KCC2 modulators in sodium-free buffer, confirmation, cell-based, HEK293 KCC2, thallium flux, secondary assay | shares compounds with Cl transport mod | FluoZin2 fluorescence; active compounds read high | normalised thallium flux (F/F0 slope) at 10 µM | actives 15% (n = 3,700) | AID 1713, 2009;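 active = thallium flux slope above the same plate's solvent-only control mean plus 3 SD; inconclusive = the two replicate wells disagree; inactive = no significant difference from solvent-only control wells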
KCC2 bumet counter = thallium flux persisting under bumetanide in KCC2 cells, confirmation, counter-screen for KCC2 modulator project, cell-based, HEK293 KCC2, FluoZin2, secondary assay 3. shares compounds with Cl transport mod. HEK293-KCC2 + bumetanide/ouabain; active compounds read high. normalized thallium flux at 10 µM. actives 49% (n = 3,700). AID 1714, 2009;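 active = thallium entry rate above the same plate's blocked-transporter control wells by more than 3 SD; inconclusive = the two repeat wells disagree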;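 also: raw slope of fluorescence over initial fluorescence between 10 and 20 s after thallium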
KCC2 sec2 = KCC2 modulators without ouabain present, confirmation, cell-based, HEK293 KCC2, thallium flux, FluoZin2, secondary assay 2; shares compounds with Cl transport mod; thallium flux FluoZin2 fluorescence; actives lie on both sides; F/F0 rise rate, 10–20 s post-thallium; normalized thallium flux at 10 µM; actives 23% (n = 3,700);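 active = thallium flux slope more than 3 SD above or below the plate's solvent-only control mean, mostly below; inconclusive = the two repeat wells disagreed; inactive = no significant shift from solvent-only controls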;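 also: raw slope with 0.1% DMSO as baseline and bumetanide as block control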
HEK293 Tl flux = thallium flux modulation in parental HEK cells, confirmation, counter-screen for KCC2 modulator project, cell-based, counterscreen 1; actives 46% (n = 3,700); shares compounds with Cl transport mod; AID 1716, 2009; thallium flux rate (normalised fluorescence) at 10 µM; HEK293 parental cells, thallium flux FluoZin2, ouabain; baseline-ratio fluorescence slope, 10–20 s after thallium;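 active = thallium flux rate significantly above the same plate's solvent-only control wells, beyond their mean plus 3 SD; inconclusive = the two replicate wells gave conflicting results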
KCC2 ouabain = KCC2 inhibitors and activators, ouabain retest, confirmation, HEK-KCC2 cells. shares compounds with Cl transport mod. HEK293-KCC2, thallium flux FluoZin2 fluorescence; bidirectional: low = inhibitor, high = activator. raw Tl+ flux slope (below DMSO = inhibition, above = activation) at 10 µM. actives 48% (n = 3,700). AID 1717, 2009;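 active = thallium flux slope beyond 3 SD from same-plate DMSO control mean in most replicates, usually higher, sometimes lower; inconclusive = repeat tests gave conflicting results; inactive = no significant difference from controls in most replicates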;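 also: slope of initial-normalized fluorescence between seconds 10 and 20 after thallium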
HEK293 Tl flux2 = native HEK Tl+ uptake effects, second counter-screen – HEK cells, counterscreen 2, counter-screen for KCC2 modulator project, confirmation; thallium flux slope at 10 µM; shares compounds with Cl transport mod; HEK293 parental, thallium flux FluoZin-2 fluorescence slope; actives 33% (n = 3,700);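 active = thallium flux slope above the same plate's solvent-control mean plus 3 SD in both duplicate wells; inconclusive = duplicate wells that disagreed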;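 also: run without ouabain in cells lacking the KCC2 cotransporter; slope of fluorescence scaled to its starting value between 10 and 20 s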
Starred values were filed as active, the others as inactive; i = inactive; ? = inconclusive; . = no result given.

SMILES | Cl transport mod | KCNK9 block | hERG protect | KCNQ1 inh | KCNK3 block | KCNQ1 pot | KCC2 sec1 | KCC2 bumet counter | KCC2 sec2 | HEK293 Tl flux | KCC2 ouabain | HEK293 Tl flux2
COc1cc(OC)c(C(=O)/C=C/c2ccccc2)c(O)c1O | -1.55* | i | -25.9 | i | i | i | 0.00585 | ? | 0.0263* | 0.00704 | ? | 0.0114
CCCCCC(=O)NC(=S)Nc1ccc(Cl)cn1 | 8.25* | i | -16.9 | i | i | i | 0.00647 | 0.0132* | 0.0348 | 0.0161* | ? | 0.0184*
COc1ccc(OC)c(C2C(C(=O)c3ccco3)=C(O)C(=O)N2CC2CCCO2)c1 (centres undefined) | . | i | -6.7 | i | i | i | . | . | . | . | . | .
CC(C)NCC(O)c1cc(O)cc(O)c1 (centres undefined) | -2.77* | i | -4.5 | i | i | i | 0.00694 | 0.00594* | 0.0287 | ? | 0.0177 | 0.0117
COc1ccc(C)cc1-n1c(SCC(=O)Nc2cc(C)on2)nc2ccccc2c1=O | 0.583 | i | -10.0 | i | i | i | . | . | . | . | . | .
COc1ccc(CCC(=O)Nc2cc(S(=O)(=O)N3CCOCC3)ccc2OC(C)C)cc1 | . | . | . | . | i | . | . | . | . | . | . | .
c1cncc(C(c2nnnn2C2CCCC2)N2CCCC2)c1 (centres undefined) | 0.843 | i | -4.3 | i | i | i | . | . | . | . | . | .
COC(=O)c1cc(OC)c(OC)cc1NC(=O)c1csc(C)c1 | . | i | -8.2 | i | i | i | . | . | . | . | . | .
COc1ccccc1N1CCN(C2CCCN(C(=O)c3ccoc3C)C2)CC1 (centres undefined) | . | i | -4.9 | i | i | i | . | . | . | . | . | .
COC(=O)c1cccc(F)c1C(=O)c1cccc2ccccc12 | . | . | . | . | i | . | . | . | . | . | . | .
CCCCCC(=O)NNC(=S)NC(=O)c1ccc([N+](=O)[O-])cc1 | 13.1* | i | 1.6 | i | i | i | 0.00741 | 0.027* | 0.0354 | 0.0197* | 0.0326* | 0.0198*
